From publication PMC2847577 (Molecular cell, 2009) come the findings set out here.

In data set [1] the target is Puc^1-390 (Drosophila). Kind of data set: AUC.
Data set [2] addresses Puc^1-390 (Drosophila). Nature of the data set: AUC. This is another data set of the same source.
Data set [3] addresses SPOP^MATH (Homo sapiens, UniProt O43791). Kind of data set: Surface Plasmon Resonance. The class given is binding. As to conditions: Surface Plasmon Resonance (BIACORE), wildtype SPOP^MATH. An outline of the steps:
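SPOP MATH domain expressed in E. coli BL21(DE3) GOLD as a GST fusion and purified by affinity, ion-exchange and gel-filtration chromatography. Binding of substrate-derived SPOP-binding-consensus peptides was measured by surface plasmon resonance on a BIACORE3000, and binding constants were reported.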
On the technique in general: Surface plasmon resonance follows binding to a sensor surface in real time, without labels.

In another data set the target is Puc^93-107 (Drosophila). Kind of data set: SPR.
The data set “crystal structure” deals with the molecule itself. Kind of data set: crystal structure.
Another data set deals with Cul3^NTD (UniProt Q13618 1-384). Nature of the data set: AUC.
In data set [4] the target is SPOP^MATH (human, UniProt O43791 28-166). Nature of the data set: crystal structure.
The data set “AUC” concerns the molecule itself. Kind of data set: AUC.

Like-named read-outs stand apart in the source and are kept apart here. No end group written: not given here.

Sequence of Cul3^NTD (Q13618 1-384): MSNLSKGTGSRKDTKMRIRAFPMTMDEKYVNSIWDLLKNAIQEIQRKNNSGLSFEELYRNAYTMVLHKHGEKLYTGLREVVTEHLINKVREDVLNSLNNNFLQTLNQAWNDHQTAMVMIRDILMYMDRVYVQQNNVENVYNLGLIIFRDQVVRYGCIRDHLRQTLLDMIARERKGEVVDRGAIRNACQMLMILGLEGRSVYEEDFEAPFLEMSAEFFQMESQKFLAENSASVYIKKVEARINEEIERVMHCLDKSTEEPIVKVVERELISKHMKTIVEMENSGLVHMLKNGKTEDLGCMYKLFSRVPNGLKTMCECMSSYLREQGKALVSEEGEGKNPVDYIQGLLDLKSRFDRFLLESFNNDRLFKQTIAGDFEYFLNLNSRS

As for “SPOP^MATH-BTB+ (from UniProt O43791 28-329) (domain or fragment)”, the stoichiometry N with Puc^1-390 (Drosophila) [1] and with Puc^1-390 (Drosophila) [2] was 2 SPOP per Puc throughout.

As for DSTTEGTPADGFTVL [MacroH2A pep2], on SPOP^MATH [3], the “binding to SPOP^MATH (result in words)” value is “negligible binding”. As for “Ac-LACDEVTSTTSSSTA (N-terminus assumed) [Puc^93-107]”, the “binding to SPOP^MATH (result in words)” value on SPOP^MATH [3] was “sufficient for binding”.

With “SPOP^MATH (from UniProt O43791 28-166) (domain or fragment)”, the Kd – broadly, the free concentration of one partner at which half of the binding sites on the other are occupied at equilibrium, for simple one-to-one binding – with Puc^93-107 (Drosophila) is 4 µM. As for “MacroH2A^166-179: Synthetic peptide for the MacroH2A SPOP-binding region, residues 166-179 (KAASADSTTEGTPAD)”, the “binding to SPOP^MATH (result in words)” value with SPOP^MATH [3] is “sufficient for binding”.

B1: Gig^1-258 (domain or fragment, human, UniProt Q9H2C0 1-258, looked up)
chain: MAEGSAVSDPQHAARLLRALSSFREESRFCDAHLVLDGEEIPVQKNILAAASPYIRTKLNYNPPKDDGSTYKIELEGISVMVMREILDYIFSGQIRLNEDTIQDVVQAADLLLLTDLKTLCCEFLEGCIAAENCIGIRDFALHYCLHHVHYLATEYLETHFRDVSSTEEFLELSPQKLKEVISLEKLNVGNERYVFEAVIRWIAHDTEIRKVHMKDVMSALWVSGLDSSYLREQMLNEPLVREIVKECSNIPLSQPQQ
modifications: selenomethionines (structure phased by SAD)
On to B1, for which the binding result in the data set “crystal structure” is listed as “binds”.

B2: SPOP^BTB+ (domain or fragment, human, UniProt O43791 172-329, looked up)
chain: GQNTMNMVKVPECRLADELGGLWENSRFTDCCLCVAGQEFQAHKAILAARSPVFSAMFEHEMEESKKNRVEINDVEPEVFKEMMCFIYTGKAPNLDKMADDLLAAADKYALERLKVMCEDALCSNLSVENAAEILILADLHSADQLKTQAVDFINYHA
With B2, in the data set with Cul3^NTD, the stoichiometry N (in general, a count of units in the complex or per binding partner) is 1 SPOP per Cul3 (2:2). Also, the binding result in the data set “crystal structure” is recorded as “binds”.

B3: SPOP^BTB+ L186D, L190D, L193D, I217K (domain or fragment, human, UniProt O43791 172-329, looked up)
chain: GQNTMNMVKVPECRDADEDGGDWENSRFTDCCLCVAGQEFQAHKAKLAARSPVFSAMFEHEMEESKKNRVEINDVEPEVFKEMMCFIYTGKAPNLDKMADDLLAAADKYALERLKVMCEDALCSNLSVENAAEILILADLHSADQLKTQAVDFINYHA
As to B3, the “stoichiometry N” value with Cul3^NTD is 1 SPOP per Cul3 (1:1).

B4: Ci SBC2 peptide (peptide)
peptide: NTLFPDVSSSTH
With B4, in the data set with SPOP^MATH [4], the binding result is given as “binds”.

B5: MacroH2A_pep1 (peptide)
peptide: KAASADSTTEGTPAD
As for B5, in the data set with SPOP^MATH [4], the binding result is reported as “binds”.

B6: Puc SBC1_pep1 (peptide)
peptide: DEVTSTTSSS
As to B6, the binding result with SPOP^MATH [4] is “binds”.

B7: SPOP^BTB (domain or fragment, human, UniProt O43791 173-297, looked up)
chain: QNTMNMVKVPECRLADELGGLWENSRFTDCCLCVAGQEFQAHKAILAARSPVFSAMFEHEMEESKKNRVEINDVEPEVFKEMMCFIYTGKAPNLDKMADDLLAAADKYALERLKVMCEDALCSNL
Consider B7, for which the “stoichiometry N” value with Cul3^NTD is 1 SPOP per Cul3 (2:2).

B8: SPOP^MATH-BTB+ (domain or fragment, human, UniProt O43791 28-329, looked up)
chain: KVVKFSYMWTINNFSFCREEMGEVIKSSTFSSGANDKLKWCLRVNPKGLDEESKDYLSLYLLLVSCPKSEVRAKFKFSILNAKGEETKAMESQRAYRFVQGKDWGFKKFIRRDFLLDEANGLLPDDKLTLFCEVSVVQDSVNISGQNTMNMVKVPECRLADELGGLWENSRFTDCCLCVAGQEFQAHKAILAARSPVFSAMFEHEMEESKKNRVEINDVEPEVFKEMMCFIYTGKAPNLDKMADDLLAAADKYALERLKVMCEDALCSNLSVENAAEILILADLHSADQLKTQAVDFINYHA
Turning to B8, the binding result in the data set “AUC” is on record as “binds”.
